# Screening data deposited in PubChem BioAssay by Johns Hopkins Ion Channel Center.
# KCNK3 block: human KCNK3 channel inhibitors, primary screen, CHO cells, FluxOR thallium flux, B-score; Potassium channel subfamily K member 3 (Homo sapiens), O14649; FluxOR fluorescence; stronger effect = lower value; B-score at 10 µM; 340,000 tested, 0.84% active; AID 602410, 2012;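 active = B-score under library mean minus 4 SD, starting fluorescence ratio at most library mean plus 5 SD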;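 note: more negative B-score means stronger inhibition of thallium flux through KCNK3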
# Kir21 block: inhibitors of mouse Kir2.1 inward-rectifier potassium channel. B-score at 10 µM. 310,000 tested, 0.85% active. HEK293-Kir2.1, FluxOR thallium flux fluorescence; stronger effect = lower value;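 active = fluorescence ratio B-score at or below minus 3 SD of library scores, with starting-brightness B-score within 2 SD, cut at about -4.2 in these data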;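 note: channel flux triggered by added potassium and thallium sulfate stimulus; B-score of peak minus minimum fluorescence over baseline after thallium stimulus; more negative B-score means stronger Kir2.1 block with less thallium influx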
# KCNK9 block: KCNK9 potassium channel inhibitors, primary screen, HEK293 cells, thallium flux. FluxOR thallium flux fluorescence; stronger effect = lower value. 310,000 tested, 1.2% active. B-score at 10 µM. Potassium channel subfamily K member 9 (Homo sapiens), Q9NPC2. AID 488922, 2010;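 active = ratio B-score over 3 SD below the library mean, with starting fluorescence within 5 SD of its mean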;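 note: negative B-score means less thallium flux so channel inhibition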
# KCNQ1 inh: inhibitors of human KCNQ1 channel, primary screen, cell-based, thallium flux, high-throughput; Potassium voltage-gated channel subfamily KQT member 1 (Homo sapiens), P51787; CHO-K1 KCNQ1, FluxOR thallium flux fluorescence; stronger effect = higher value; B-score at 10 µM; 310,000 tested, 1.3% active;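 active = compounds whose thallium flux B-score, printed positive for inhibition, exceeds three library SD while starting fluorescence stays within three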;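 note: channel opened by potassium depolarization with thallium stimulus after 20 min compound exposure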
# Target sequence (P51787 whole entry, looked up): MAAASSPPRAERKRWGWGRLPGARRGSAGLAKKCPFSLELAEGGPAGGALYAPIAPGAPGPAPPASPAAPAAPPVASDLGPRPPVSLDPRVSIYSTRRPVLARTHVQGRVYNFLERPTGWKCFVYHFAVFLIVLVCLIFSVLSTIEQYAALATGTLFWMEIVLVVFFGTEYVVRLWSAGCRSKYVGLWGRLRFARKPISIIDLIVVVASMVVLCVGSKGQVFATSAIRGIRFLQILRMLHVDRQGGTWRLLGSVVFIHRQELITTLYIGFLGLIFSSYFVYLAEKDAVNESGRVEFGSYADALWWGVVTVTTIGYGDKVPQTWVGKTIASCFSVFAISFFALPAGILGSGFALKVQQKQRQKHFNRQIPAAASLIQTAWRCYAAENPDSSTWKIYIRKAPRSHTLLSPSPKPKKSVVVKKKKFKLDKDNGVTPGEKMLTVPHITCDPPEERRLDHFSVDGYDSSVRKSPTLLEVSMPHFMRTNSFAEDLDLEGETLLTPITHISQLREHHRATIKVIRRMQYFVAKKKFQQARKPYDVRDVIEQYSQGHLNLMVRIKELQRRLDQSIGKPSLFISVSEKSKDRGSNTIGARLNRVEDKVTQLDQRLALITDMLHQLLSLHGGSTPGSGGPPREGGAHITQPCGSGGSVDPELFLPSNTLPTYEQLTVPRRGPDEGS
# KCNQ1 pot: potentiators or activators of KCNQ1 channel, primary screen, cell-based, thallium flux, high-throughput. Potassium voltage-gated channel subfamily KQT member 1 (Homo sapiens), P51787. CHO-K1 KCNQ1, thallium flux FluxOR fluorescence; stronger effect = higher value. B-score at 10 µM. 310,000 tested, 0.35% active;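 active = fluorescence ratio B-score, a plate-corrected score, at least three library SD, with initial intensity B-score within 5 SD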
#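 Test system: CHO-K1 cells stably expressing KCNQ1 / Medium: assay buffer / Also added: depolarizing K+/Tl+ stimulus, K2SO4 and Tl2SO4 each 12.5 mM in 5x stock / Incubation: 90 min dye loading and 20 min compound exposure, both at room temperature / Signal: thallium influx via FluxOR fluorescence, kinetic imaging / Evaluation: B score of baseline-normalized fluorescence ratio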
# hERG rescue: hERG rescue from dofetilide block, primary screen, cell-based, CHO-hERG, FluxOR thallium flux, dofetilide IC70. dofetilide IC70 present. activation (rescue from dofetilide block), less the hit threshold, % at 10 µM. 310,000 tested, 0.51% active;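 active = activation above the mean of controls blocked by dofetilide plus 5 SD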;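 note: thallium influx through hERG after potassium depolarization seen as dye fluorescence rise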
# * marks the source's active call; other numbers are inactive results; i = inactive; x = not tested or not shown. Shown are actives, neighbours in structure and some others; about 3.8% of the full set was active somewhere.
SMILES,KCNK3 block,Kir21 block,KCNK9 block,KCNQ1 inh,KCNQ1 pot,hERG rescue
Fc1ccc(CNc2ccc(N3CCN(Cc4ccccc4)CC3)cc2)cc1,i,-7.1*,i,i,i,-14
CCOC(=O)N1CCN(C(=O)COC(=O)c2cc(Cl)c(O)c(Cl)c2)CC1,i,-1.7,i,i,i,8.1*
COc1ccccc1NC(=O)C1CCN(C(=O)c2ccco2)CC1,i,-0.7,i,i,i,-8
Cc1ccc(/C(O)=C/C(=O)C(=O)NC23CC4CC(CC(C4)C2)C3)cc1,i,-0.1,i,i,15*,8.5*
FC(F)C(F)(F)C(F)(F)C(F)(F)c1cc(-c2ccccc2)n[nH]1,i,1.5,-7.8*,i,i,-19
CCOc1ccccc1NC(=O)NC1CC2CCCC(C1)N2Cc1nnnn1CCc1ccccc1 (stereo not drawn),-9.1*,0.37,i,i,i,-7
O=C(CC(c1ccccc1)c1ccccc1O)NCCc1ccccc1 (stereo not drawn),i,-1,i,i,i,-8
CC(C)[C@H](NS(=O)(=O)c1cccc(Cl)c1)C(=O)OCC(=O)NC(=O)CN1CCCC1=O,i,x,x,x,x,x
COc1ccc(C(CCNCc2ccc(OC)c(OC)c2)c2ccc(F)cc2)cc1 (stereo not drawn),i,-4.5*,i,i,i,-14
CCc1ccc(-c2csc3nc[nH]c(=O)c23)cc1,i,1.1,i,i,i,0
CN(C)CCN(C(=O)c1ccc2c(c1)OCCO2)c1nc2ccc(Cl)cc2s1,i,1.8,i,i,i,-15
O=C(Nc1ccc(F)c(Cl)c1)N1CCCCCC1,i,-0.04,i,i,i,-16
COc1cc(CN(C)C(=O)C(=O)c2c[nH]c3ccccc23)ccc1O,i,x,x,x,x,x
Clc1ccc(CSc2nnc(-c3cccnc3)n2Cc2ccco2)c(Cl)c1,i,-4.3*,i,i,i,-18
O=C(Nc1ccccc1N1CCCCC1)c1ccc(Cl)cc1,i,0.02,-6.7*,i,i,-7
Cc1ncoc1C(=O)N1CCCC(N2CCN(c3cccc(C(F)(F)F)c3)CC2)C1 (stereo not drawn),i,-0.61,i,i,i,-4
COc1ccccc1NC(=O)C(C)OC(=O)CCCOc1ccccc1 (stereo not drawn),i,-4.8*,i,i,i,-6
CCOC(=O)c1c(-c2ccccc2)csc1NC(=S)NC,i,-0.92,i,i,38*,8.9*
CCN(CCCn1c(=S)[nH]c2ncccc2c1=O)c1ccccc1,i,1.9,i,i,i,38*
O=C(Nc1cccc(NC(=O)c2cccs2)c1)c1ccco1,i,-0.56,-6.6*,i,i,-13
S=c1[nH]cnc2scc(-c3ccc(Br)cc3)c12,i,-0.96,i,i,23*,14*
COCCCn1c(N)c(-c2nc3ccccc3n2C)c2nc3ccccc3nc21,i,-1,i,i,i,-30
Cc1ccc(C2c3c(-c4ccccc4O)n[nH]c3C(=O)N2Cc2ccncc2)cc1 (stereo not drawn),i,-0.81,i,i,i,12*
CCOC(=O)COc1nc(-c2ccc(C)cc2)cc(-c2ccco2)c1C#N,i,2.1,i,i,i,-7
CCn1c(SCC(=O)NC(=O)NCc2ccco2)nc2sc(C)c(C)c2c1=O,i,0.52,i,i,12*,9.2*
SMILES,KCNK3 block,Kir21 block,KCNK9 block,KCNQ1 inh,KCNQ1 pot,hERG rescue
COc1ccccc1NC(=S)NCCc1c[nH]c2ccccc12,i,-6.3*,i,i,i,-8
Cc1ccc(S(=O)(=O)N2CCOCC2)cc1C(=O)O,i,-0.06,i,i,i,-7
Cc1ccc(S(=O)(=O)N[C@H](C(=O)NCC2CCC(C(=O)O)CC2)C(C)C)cc1 (stereo partly drawn),i,0.01,i,i,i,0
CCCC(C(=O)NC(C)(C)C)N(Cc1ccccc1Cl)C(=O)c1snc(C(N)=O)c1N (stereo not drawn),i,-1.6,i,7*,i,-12
CN1CCN(CC(=O)N2c3ccccc3C(C)(c3ccccc3)CC2(C)C)CC1 (stereo not drawn),i,-6.2*,i,i,i,-7
CCC1(CC)NC(=O)N(CC(=O)OCC(=O)Nc2cc(OC)ccc2OC)C1=O,i,x,x,x,x,x
CCOC(=O)c1sc(NC(=O)c2cc(-c3ccccc3)nc3ccccc23)c(C#N)c1C,i,-3.1,i,8*,i,-35
Cc1occc1C(=O)Nc1cccc([N+](=O)[O-])c1,i,-0.55,i,i,i,8.6*
O=C(CCC(=O)N1CCOc2ccc(Cl)cc21)NCCCN1CCC(Cc2ccccc2)CC1,i,-6.6*,i,i,i,-20
CCC1Oc2ccc(C)cc2N(CC(=O)NCC2CCCO2)C1=O (stereo not drawn),i,0.36,i,i,i,-5
Cc1ccc(NC(=O)c2nc(S(=O)(=O)Cc3ccccc3)ncc2Cl)cc1,i,-0.11,i,i,i,-18
COc1cccc(-c2nc(N3CCCCC3C)c3ccccc3n2)c1O (stereo not drawn),i,-0.09,i,8*,i,-10
O=C(OCCc1cc2ccccc2c(=O)o1)c1ccc(C(F)(F)F)cc1,i,x,x,x,x,x
COC(=O)c1ccccc1NC(=O)c1ccc2c(c1)OCCCO2,i,0.68,-6.8*,i,i,-6
CC(C)CC(=O)/C(=C\c1ccc(Cl)cc1Cl)n1cncn1,i,-8.2*,i,i,i,-24
OCCOCCN1CCN(C2=Nc3ccccc3Sc3ccccc32)CC1,i,-0.6,i,i,i,x
COc1ccc(NS(=O)(=O)c2cccc(C(=O)NCc3ccccc3CN3CCOCC3)c2)cc1,i,x,x,x,x,x
O=C(CNc1ccc(Br)cc1)NC(=O)NC1CCCCC1,i,x,x,x,x,x
CCn1c(SCC(=O)N2CCCc3ccccc32)nc2cccnc21,i,-4.9*,i,i,i,-14
S=C(Nc1ccccc1)Nc1ccc(OCc2ccc(Cl)cc2Cl)cc1,i,-1.5,i,i,i,-4
O=C(CSc1ccccc1)N(c1ccc(Br)cc1)c1nccs1,i,-5.2*,i,i,i,-8
Cc1ccc(C)c(CN2C(=O)C3(OCCCO3)c3ccccc32)c1,i,0,i,i,i,-14
COc1ccc(-n2cnc3ccccc3c2=O)c([N+](=O)[O-])c1,i,0.08,i,i,i,5.5*
